Where a SMILES comes first, the peptide text is derived from it. [ ]: non-standard residue; d: D form. The star is where a group is joined. Adenosine(5'-uronoyl) = Nc1ncnc2c1ncn2[C@@H]1O[C@H](C(=O)*)[C@@H](O)[C@H]1O; Ahx = NCCCCCC(=O)O
Key:
[1] = target: Ribosomal protein S6 kinase alpha-3 (Homo sapiens) (UniProt P51812); details: 100 nM
[2] = target: RAC-alpha serine/threonine-protein kinase (Homo sapiens) (UniProt P31749); experiment: Inhibition of AKT1 at 100 nM relative to control
How it was run: (§1)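 Activity is expressed as percent inhibition versus control incubations lacking inhibitor. Values are means of duplicate determinations.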

[3] = target: Protein kinase C beta type (Homo sapiens) (UniProt P05771); experiment: Inhibition of PKCbeta1 at 100 nM relative to control
Sequence of Protein kinase C beta type (Homo sapiens) (P05771 2-671 limits assumed): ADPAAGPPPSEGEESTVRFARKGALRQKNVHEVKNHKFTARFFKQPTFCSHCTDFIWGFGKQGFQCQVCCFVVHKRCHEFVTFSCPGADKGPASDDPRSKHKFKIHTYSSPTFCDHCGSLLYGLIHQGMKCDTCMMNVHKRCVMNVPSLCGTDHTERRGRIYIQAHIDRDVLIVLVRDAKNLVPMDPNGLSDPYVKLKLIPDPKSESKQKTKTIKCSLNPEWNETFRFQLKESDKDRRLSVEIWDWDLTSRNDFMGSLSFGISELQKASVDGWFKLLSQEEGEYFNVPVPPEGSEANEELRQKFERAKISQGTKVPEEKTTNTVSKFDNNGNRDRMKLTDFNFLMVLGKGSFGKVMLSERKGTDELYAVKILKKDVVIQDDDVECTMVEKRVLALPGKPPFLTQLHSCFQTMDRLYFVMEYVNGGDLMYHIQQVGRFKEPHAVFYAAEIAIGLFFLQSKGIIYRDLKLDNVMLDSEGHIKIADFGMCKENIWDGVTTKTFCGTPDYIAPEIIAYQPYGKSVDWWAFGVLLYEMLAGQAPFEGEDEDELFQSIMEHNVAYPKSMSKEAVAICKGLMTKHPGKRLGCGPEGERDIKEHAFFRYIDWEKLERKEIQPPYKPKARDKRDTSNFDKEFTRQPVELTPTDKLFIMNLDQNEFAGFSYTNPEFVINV
How it was run: as §1

[4] = target: 5'-AMP-activated protein kinase subunit gamma-1 (Homo sapiens) (UniProt P54619); experiment: Inhibition of AMPKgamma1 at 100 nM relative to control
How it was run: as §1

[5] = target: Rho-associated protein kinase 1 (Homo sapiens) (UniProt Q13464); experiment: Inhibition of ROCK1 at 100 nM relative to control
How it was run: as §1

[6] = target: Serine/threonine-protein kinase PAK 4 (Homo sapiens) (UniProt O96013); experiment: Inhibition of PAK4 at 100 nM relative to control
How it was run: as §1

[7] = target: Calcium/calmodulin-dependent protein kinase type 1D (Homo sapiens) (UniProt Q8IU85); experiment: Inhibition of CaMK1delta at 100 nM relative to control
How it was run: as §1

[8] = target: Protein kinase C beta type (Homo sapiens) (UniProt P05771); experiment: Inhibition of PKCbeta2 at 100 nM relative to control
How it was run: as §1

[9] = target: Serine/threonine-protein kinase D3 (Homo sapiens) (UniProt O94806); experiment: Inhibition of PKD3 at 100 nM relative to control
Sequence of Serine/threonine-protein kinase D3 (Homo sapiens) (O94806 whole entry): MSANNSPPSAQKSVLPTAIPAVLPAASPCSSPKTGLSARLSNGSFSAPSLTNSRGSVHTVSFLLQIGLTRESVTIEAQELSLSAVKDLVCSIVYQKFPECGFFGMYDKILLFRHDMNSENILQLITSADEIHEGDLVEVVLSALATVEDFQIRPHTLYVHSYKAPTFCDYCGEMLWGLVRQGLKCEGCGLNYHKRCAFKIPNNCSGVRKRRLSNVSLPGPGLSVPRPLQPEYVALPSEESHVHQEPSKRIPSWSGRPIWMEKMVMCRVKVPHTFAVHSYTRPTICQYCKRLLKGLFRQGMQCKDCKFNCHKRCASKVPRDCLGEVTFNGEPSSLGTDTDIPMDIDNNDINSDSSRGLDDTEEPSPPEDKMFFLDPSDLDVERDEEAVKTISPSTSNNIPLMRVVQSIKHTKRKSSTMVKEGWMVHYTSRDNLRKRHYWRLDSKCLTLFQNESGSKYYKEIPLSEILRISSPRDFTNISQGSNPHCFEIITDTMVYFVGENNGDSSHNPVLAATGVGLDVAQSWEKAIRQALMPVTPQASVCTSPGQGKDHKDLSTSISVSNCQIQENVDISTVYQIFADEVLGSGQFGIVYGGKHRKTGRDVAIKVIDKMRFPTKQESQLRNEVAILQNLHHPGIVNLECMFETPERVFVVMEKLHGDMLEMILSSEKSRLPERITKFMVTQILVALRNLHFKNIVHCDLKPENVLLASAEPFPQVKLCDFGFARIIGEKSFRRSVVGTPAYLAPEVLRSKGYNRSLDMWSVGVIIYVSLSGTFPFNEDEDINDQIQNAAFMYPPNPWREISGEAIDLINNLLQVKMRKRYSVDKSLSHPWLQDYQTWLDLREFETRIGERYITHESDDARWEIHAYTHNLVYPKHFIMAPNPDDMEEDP
How it was run: as §1

[10] = target: T1, cAMP-dependent protein kinase catalytic subunit alpha (Homo sapiens, UniProt P17612); details: 100 nM
[11] = target: Serine/threonine-protein kinase Sgk2 (Homo sapiens) (UniProt Q9HBY8); experiment: Inhibition of SGK2 at 100 nM relative to control
How it was run: as §1

[12] = target: Protein kinase C zeta type (Homo sapiens) (UniProt Q05513); experiment: Inhibition of PKCzeta at 100 nM relative to control
How it was run: as §1

[13] = target: Calcium/calmodulin-dependent protein kinase type II subunit beta (Homo sapiens) (UniProt Q13554); experiment: Inhibition of CaMK2beta at 100 nM relative to control
How it was run: as §1

[14] = target: Serine/threonine-protein kinase D2 (Homo sapiens) (UniProt Q9BZL6); experiment: Inhibition of PKD2 at 100 nM relative to control
How it was run: as §1

[15] = target: Protein kinase C gamma type (Homo sapiens) (UniProt P05129); experiment: Inhibition of PKCgamma at 100 nM relative to control
How it was run: as §1

[16] = target: Serine/threonine-protein kinase PAK 6 (Homo sapiens) (UniProt Q9NQU5); experiment: Inhibition of PAK6 at 100 nM relative to control
How it was run: as §1

[17] = target: Protein kinase C eta type (Homo sapiens) (UniProt P24723); experiment: Inhibition of PKCeta at 100 nM relative to control
How it was run: as §1

[18] = target: 5'-AMP-activated protein kinase catalytic subunit alpha-1 (Homo sapiens) (UniProt Q13131); experiment: Inhibition of AMPKalpha1 at 100 nM relative to control
Sequence of 5'-AMP-activated protein kinase catalytic subunit alpha-1 (Homo sapiens) (Q13131 whole entry, looked up): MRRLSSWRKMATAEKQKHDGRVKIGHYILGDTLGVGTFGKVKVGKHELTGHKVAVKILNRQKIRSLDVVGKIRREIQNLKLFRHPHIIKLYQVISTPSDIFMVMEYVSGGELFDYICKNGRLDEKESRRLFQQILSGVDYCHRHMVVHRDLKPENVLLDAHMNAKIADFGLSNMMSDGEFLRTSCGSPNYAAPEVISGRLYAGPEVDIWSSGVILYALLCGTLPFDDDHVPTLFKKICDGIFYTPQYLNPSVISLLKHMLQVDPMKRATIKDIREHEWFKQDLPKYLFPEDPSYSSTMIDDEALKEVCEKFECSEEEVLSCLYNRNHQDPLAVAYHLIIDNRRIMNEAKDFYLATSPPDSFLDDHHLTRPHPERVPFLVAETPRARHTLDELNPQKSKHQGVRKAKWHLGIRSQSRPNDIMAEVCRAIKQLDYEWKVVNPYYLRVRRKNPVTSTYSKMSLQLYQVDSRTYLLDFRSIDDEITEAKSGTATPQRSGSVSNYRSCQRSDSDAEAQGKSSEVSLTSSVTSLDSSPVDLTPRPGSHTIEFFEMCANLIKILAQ
How it was run: as §1

[19] = target: CDK2/Cyclin A1 (Homo sapiens) (UniProt P24941+P78396); experiment: Inhibition of Cdk2/cyclin A at 100 nM relative to control; assay type: protein-complex assay
How it was run: as §1

[20] = target: cAMP-dependent protein kinase catalytic subunit PRKX (Homo sapiens) (UniProt P51817); details: 100 nM
[21] = target: Ribosomal protein S6 kinase beta-1 (Homo sapiens) (UniProt P23443); experiment: Inhibition of p70S6K at 100 nM relative to control
How it was run: as §1

[22] = target: Rho-associated protein kinase 2 (Bos taurus) (UniProt Q28021); experiment: Binding affinity to ROCK2 by fluorescence polarization assay
[23] = target: Ribosomal protein S6 kinase alpha-4 (Homo sapiens) (UniProt O75676); experiment: Inhibition of MSK2 at 100 nM relative to control
Sequence of Ribosomal protein S6 kinase alpha-4 (Homo sapiens) (O75676 whole entry, looked up): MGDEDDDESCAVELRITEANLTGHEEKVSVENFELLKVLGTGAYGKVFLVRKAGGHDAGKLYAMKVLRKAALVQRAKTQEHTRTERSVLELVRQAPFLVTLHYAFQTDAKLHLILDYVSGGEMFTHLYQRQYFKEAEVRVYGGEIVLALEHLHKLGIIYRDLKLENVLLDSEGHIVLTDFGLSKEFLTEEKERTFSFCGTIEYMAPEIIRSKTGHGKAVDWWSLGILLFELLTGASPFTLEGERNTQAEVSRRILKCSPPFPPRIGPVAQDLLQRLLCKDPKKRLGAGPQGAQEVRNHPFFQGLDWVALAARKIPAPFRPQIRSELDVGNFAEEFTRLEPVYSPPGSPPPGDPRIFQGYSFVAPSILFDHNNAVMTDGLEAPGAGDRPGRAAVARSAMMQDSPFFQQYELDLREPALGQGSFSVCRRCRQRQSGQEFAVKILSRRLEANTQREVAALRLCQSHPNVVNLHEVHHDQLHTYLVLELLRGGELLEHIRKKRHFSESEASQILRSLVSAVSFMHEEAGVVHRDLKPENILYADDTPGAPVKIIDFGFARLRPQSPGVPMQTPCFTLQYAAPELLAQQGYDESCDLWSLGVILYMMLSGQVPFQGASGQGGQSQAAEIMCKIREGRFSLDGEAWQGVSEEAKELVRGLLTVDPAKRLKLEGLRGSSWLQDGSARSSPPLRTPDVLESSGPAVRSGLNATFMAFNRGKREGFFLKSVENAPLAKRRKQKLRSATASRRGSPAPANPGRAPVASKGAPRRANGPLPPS
How it was run: as §1

[24] = target: Aurora kinase A (Homo sapiens) (UniProt O14965); experiment: Inhibition of Aurora A at 100 nM relative to control
How it was run: as §1

[25] = target: RAC-beta serine/threonine-protein kinase (Homo sapiens) (UniProt P31751); experiment: Inhibition of AKT2 at 100 nM relative to control
How it was run: as §1

[26] = target: Death-associated protein kinase 3 (Homo sapiens) (UniProt O43293); experiment: Inhibition of DAPK3 at 100 nM relative to control
How it was run: as §1

[27] = target: Serine/threonine-protein kinase pim-2 (Homo sapiens) (UniProt Q9P1W9); experiment: Inhibition of PIM2 at 100 nM relative to control
How it was run: as §1

[28] = target: Protein kinase C epsilon type (Homo sapiens) (UniProt Q02156); experiment: Inhibition of PKCepsilon at 100 nM relative to control
How it was run: as §1

[29] = target: 5'-AMP-activated protein kinase subunit beta-1 (Homo sapiens) (UniProt Q9Y478); experiment: Inhibition of AMPKbeta1 at 100 nM relative to control
How it was run: as §1

[30] = target: Rho-associated protein kinase 2 (Homo sapiens) (UniProt O75116); details: 100 nM
[31] = target: T1, cAMP-dependent protein kinase catalytic subunit alpha; experiment: Binding affinity to PKA catalytic subunit alpha by fluorescence polarization assay
[32] = target: Ribosomal protein S6 kinase alpha-2 (Homo sapiens) (UniProt Q15349); experiment: Inhibition of RSK3 at 100 nM relative to control
Sequence of Ribosomal protein S6 kinase alpha-2 (Homo sapiens) (Q15349 whole entry): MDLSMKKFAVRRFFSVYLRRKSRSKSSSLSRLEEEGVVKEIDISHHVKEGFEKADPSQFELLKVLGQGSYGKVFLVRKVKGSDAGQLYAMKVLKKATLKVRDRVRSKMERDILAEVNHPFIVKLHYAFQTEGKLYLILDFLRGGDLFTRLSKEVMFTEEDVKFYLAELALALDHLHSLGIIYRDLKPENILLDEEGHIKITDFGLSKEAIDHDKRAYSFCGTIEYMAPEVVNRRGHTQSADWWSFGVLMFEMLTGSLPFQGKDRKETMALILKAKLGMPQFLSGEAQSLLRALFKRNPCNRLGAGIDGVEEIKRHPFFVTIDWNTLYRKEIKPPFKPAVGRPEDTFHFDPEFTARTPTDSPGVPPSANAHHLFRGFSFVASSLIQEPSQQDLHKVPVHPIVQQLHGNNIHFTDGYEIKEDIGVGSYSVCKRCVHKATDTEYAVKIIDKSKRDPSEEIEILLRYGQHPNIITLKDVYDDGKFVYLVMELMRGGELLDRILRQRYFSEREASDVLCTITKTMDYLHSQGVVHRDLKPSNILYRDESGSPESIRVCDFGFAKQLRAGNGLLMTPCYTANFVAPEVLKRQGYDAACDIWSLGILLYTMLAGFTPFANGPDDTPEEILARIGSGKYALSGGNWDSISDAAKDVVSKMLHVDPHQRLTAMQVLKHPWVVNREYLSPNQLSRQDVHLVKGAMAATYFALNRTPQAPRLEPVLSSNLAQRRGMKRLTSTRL
How it was run: as §1

[33] = target: Protein kinase C delta type (Homo sapiens) (UniProt Q05655); experiment: Inhibition of PKCdelta at 100 nM relative to control
How it was run: as §1

[34] = target: cGMP-dependent protein kinase 1 (Homo sapiens) (UniProt Q13976); experiment: Inhibition of PKG1 at 100 nM relative to control
Sequence of cGMP-dependent protein kinase 1 (Homo sapiens) (Q13976 whole entry): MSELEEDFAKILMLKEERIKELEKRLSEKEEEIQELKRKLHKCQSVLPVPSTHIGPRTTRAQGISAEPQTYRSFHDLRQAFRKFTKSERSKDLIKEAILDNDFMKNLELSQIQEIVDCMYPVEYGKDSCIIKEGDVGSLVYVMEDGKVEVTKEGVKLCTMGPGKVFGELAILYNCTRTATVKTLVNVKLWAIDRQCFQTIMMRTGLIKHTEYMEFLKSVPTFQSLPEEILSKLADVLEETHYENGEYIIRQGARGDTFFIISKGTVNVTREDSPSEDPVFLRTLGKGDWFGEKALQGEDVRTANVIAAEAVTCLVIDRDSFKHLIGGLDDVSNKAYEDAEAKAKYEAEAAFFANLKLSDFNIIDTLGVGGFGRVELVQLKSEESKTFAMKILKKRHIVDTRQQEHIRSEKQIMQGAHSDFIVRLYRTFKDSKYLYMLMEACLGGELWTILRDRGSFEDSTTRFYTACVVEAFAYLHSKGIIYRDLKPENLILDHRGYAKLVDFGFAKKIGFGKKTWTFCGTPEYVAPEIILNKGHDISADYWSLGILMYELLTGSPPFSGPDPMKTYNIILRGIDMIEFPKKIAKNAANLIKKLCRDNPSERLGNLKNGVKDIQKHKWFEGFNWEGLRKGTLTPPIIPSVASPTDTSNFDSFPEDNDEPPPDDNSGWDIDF
How it was run: as §1

[35] = target: cGMP-dependent protein kinase 2 (Homo sapiens) (UniProt Q13237); experiment: Inhibition of PKG2 at 100 nM relative to control
How it was run: as §1

[36] = target: Ribosomal protein S6 kinase alpha-1 (Homo sapiens) (UniProt Q15418); experiment: Inhibition of RSK1 at 100 nM relative to control
How it was run: as §1

[37] = target: Proto-oncogene tyrosine-protein kinase Src (Homo sapiens) (UniProt P12931); experiment: Inhibition of SRC at 100 nM relative to control
Sequence of Proto-oncogene tyrosine-protein kinase Src (Homo sapiens) (P12931 2-536 limits assumed): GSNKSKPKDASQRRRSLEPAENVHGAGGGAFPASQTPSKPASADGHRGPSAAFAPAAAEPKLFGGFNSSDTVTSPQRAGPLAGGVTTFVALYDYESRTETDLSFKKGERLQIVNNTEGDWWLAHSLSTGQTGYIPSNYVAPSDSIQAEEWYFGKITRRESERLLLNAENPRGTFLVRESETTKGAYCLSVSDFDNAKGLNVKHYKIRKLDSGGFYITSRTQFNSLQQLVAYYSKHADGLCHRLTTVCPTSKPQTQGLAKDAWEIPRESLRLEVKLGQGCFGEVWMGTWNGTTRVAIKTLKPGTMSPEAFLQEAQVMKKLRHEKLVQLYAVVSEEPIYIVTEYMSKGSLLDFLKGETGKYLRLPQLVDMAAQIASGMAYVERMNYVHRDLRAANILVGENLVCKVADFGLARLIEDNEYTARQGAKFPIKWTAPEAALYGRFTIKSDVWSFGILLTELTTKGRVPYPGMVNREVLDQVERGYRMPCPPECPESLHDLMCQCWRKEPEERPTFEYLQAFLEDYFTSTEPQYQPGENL
How it was run: as §1

[38] = target: Serine/threonine-protein kinase pim-1 (Homo sapiens) (UniProt P11309); experiment: Inhibition of PIM1 at 100 nM relative to control
How it was run: as §1

[39] = target: Serine/threonine-protein kinase Chk1 (Homo sapiens) (UniProt O14757); experiment: Inhibition of CHK1 at 100 nM relative to control
How it was run: as §1

[40] = target: Protein kinase C alpha type (Homo sapiens) (UniProt P17252); experiment: Inhibition of PKCalpha at 100 nM relative to control
How it was run: as §1

[41] = target: RAC-gamma serine/threonine-protein kinase (Homo sapiens, UniProt Q9Y243); experiment: Inhibition of PKBgamma using 100 uM ATP and 30 uM TAMRA-kemptide substrate by fluorometric TLC assay
[42] = target: Maternal embryonic leucine zipper kinase (Homo sapiens) (UniProt Q14680); experiment: Inhibition of MELK at 100 nM relative to control
How it was run: as §1

`N=C(N)NCCC[C@@H](NC(=O)[C@@H](CCCNC(=N)N)NC(=O)[C@@H](CCCNC(=N)N)NC(=O)[C@@H](CCCNC(=N)N)NC(=O)[C@@H](CCCNC(=N)N)NC(=O)[C@@H](CCCNC(=N)N)NC(=O)CCCCCNC(=O)[C@@H](CCCCN)NC(=O)CCCCCNC(=O)[C@H]1O[C@@H](n2cnc3c(N)ncnc32)[C@H](O)[C@@H]1O)C(N)=O` ({Adenosine(5'-uronoyl)-Ahx}-[dK][Ahx][dR][dR][dR][dR][dR][dR]-NH2) gave an inhibition [1] of 104%, an inhibition [2] of 89% and an inhibition [3] of 97%. For the same compound, the inhibition [4] was 51%, the inhibition [5] was 105% and the inhibition [6] was 81%. For the same compound, the inhibition [7] was 35%, the inhibition [8] was 94% and the inhibition [9] was 55%. It also gave an inhibition [10] of 104%, an inhibition [11] of 76% and an inhibition [12] of 53%. It also gave an inhibition [13] of 16%, an inhibition [14] of 37% and an inhibition [15] of 107%. For the same compound, the inhibition [16] was 81%, the inhibition [17] was 106% and the inhibition [18] was 51%. The inhibition [19] was 0%, the inhibition [20] was 104% and the inhibition [21] was 96%. The Kd [22] was less than 1 nM, the inhibition [23] was 109% and the inhibition [24] was 10%. The inhibition [25] was 62%, the inhibition [26] was 22% and the inhibition [27] was 79%. For the same compound, the inhibition [28] was 106%, the inhibition [29] was 51% and the inhibition [30] was 104%. It also gave a Kd [31] of less than 0.5 nM, an inhibition [32] of 99% and an inhibition [33] of 97%. It also gave an inhibition [34] of 58%, an inhibition [35] of 16% and an inhibition [36] of 98%. The inhibition [37] was 28%, the inhibition [38] was 96% and the inhibition [39] was 88%. For the same compound, the inhibition [40] was 94%, the IC50 [41] was 14.6 nM and the inhibition [42] was 84%.

Source: ChEMBL document CHEMBL1139385, “Structural analysis of ARC-type inhibitor (ARC-1034) binding to protein kinase A catalytic subunit and rational design of bisubstrate analogue inhibitors of basophilic protein kinases” (J Med Chem, 2009)
